Reference: ChEMBL document CHEMBL3751740, “New MKLP-2 inhibitors in the paprotrain series: Design, synthesis and biological evaluations” (Bioorg Med Chem, 2016)
Calls of active or inactive are those of the source. The calls are words filed in the database; no cut-off is given here.

Tests used:
[1] = biological target: T1, Kinesin-like protein KIF20A (Homo sapiens, UniProt O95235); experiment: Inhibition of N-terminal MKLP2 (56 to 505 residues) ATPase basal activity isolated from human hepatocellular carcinoma cells by pyruvate kinase/lactate dehydrogenase enzyme linked assay
T1 sequence (O95235 whole entry): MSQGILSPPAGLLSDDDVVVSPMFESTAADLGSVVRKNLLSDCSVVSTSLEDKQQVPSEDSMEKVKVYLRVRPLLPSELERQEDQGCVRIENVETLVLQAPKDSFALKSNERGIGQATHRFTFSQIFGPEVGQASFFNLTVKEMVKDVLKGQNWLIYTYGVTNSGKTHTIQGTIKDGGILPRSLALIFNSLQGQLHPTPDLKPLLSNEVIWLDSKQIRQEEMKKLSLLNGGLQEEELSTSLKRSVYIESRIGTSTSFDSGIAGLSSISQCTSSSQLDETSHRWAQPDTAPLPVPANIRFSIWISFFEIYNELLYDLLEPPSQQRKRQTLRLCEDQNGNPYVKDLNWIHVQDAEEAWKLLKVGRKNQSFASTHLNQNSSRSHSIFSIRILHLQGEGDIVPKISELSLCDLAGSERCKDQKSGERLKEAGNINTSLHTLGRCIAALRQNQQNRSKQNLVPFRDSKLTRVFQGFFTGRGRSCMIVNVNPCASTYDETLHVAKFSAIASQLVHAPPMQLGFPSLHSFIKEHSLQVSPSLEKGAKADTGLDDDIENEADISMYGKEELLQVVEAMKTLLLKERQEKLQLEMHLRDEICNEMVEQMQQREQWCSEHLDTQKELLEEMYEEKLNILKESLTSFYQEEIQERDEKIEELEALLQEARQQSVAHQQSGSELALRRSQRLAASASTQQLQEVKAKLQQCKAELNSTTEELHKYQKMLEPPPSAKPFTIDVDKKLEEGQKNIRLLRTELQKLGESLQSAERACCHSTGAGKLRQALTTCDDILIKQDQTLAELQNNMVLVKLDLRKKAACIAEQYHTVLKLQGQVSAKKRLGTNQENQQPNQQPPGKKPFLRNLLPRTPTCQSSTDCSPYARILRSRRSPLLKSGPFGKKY

[2] = biological target: T2, Kinesin-like protein KIF3C (Homo sapiens) (UniProt O14782); experiment: Inhibition of porcine brain microtubule-stimulated human recombinant GST-tagged KIF3C ATPase activity at 15 uM by microplate reader in presence of Mg2+ ATP relative to control
T2 sequence (whole entry): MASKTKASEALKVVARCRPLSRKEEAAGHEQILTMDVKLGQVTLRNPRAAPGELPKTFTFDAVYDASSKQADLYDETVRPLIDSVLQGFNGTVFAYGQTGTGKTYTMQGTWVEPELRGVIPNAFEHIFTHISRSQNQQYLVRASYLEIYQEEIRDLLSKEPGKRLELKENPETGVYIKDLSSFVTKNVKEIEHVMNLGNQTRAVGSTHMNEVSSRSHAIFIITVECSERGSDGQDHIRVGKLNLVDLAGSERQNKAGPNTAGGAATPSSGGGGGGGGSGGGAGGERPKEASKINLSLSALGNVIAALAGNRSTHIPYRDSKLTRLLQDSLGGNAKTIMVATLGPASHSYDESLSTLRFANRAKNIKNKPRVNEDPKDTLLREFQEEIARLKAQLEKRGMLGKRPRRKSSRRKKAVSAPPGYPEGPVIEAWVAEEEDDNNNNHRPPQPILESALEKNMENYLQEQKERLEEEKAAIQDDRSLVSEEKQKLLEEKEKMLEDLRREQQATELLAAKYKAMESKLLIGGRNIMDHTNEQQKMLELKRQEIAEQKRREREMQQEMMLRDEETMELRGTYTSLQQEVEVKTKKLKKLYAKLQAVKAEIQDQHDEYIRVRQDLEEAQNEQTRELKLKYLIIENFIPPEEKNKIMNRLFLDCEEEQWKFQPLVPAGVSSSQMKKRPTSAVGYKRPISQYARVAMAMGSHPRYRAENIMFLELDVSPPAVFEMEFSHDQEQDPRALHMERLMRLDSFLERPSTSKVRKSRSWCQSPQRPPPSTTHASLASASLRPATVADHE
Method in brief: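 Each kinesin motor domain was tested against MT-stimulated ATPase at 22 °C in triplicate, with compounds at 15 µM. Buffer was 7.5 mM PIPES-NaOH pH 7.0 with MgCl2, Taxol, ELIPA reagents and 1.25 mg/mL MTs. Reactions were started with 1 mM Mg2+ATP and read kinetically at 360 nm. Monastrol and AMP-PNP (1 mM) were the controls.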

[3] = biological target: T1, Kinesin-like protein KIF20A; experiment: Inhibition of microtubule-stimulated N-terminal MKLP-2 (56 to 505 residues) ATPase activity isolated from human hepatocellular carcinoma cells by pyruvate kinase/lactate dehydrogenase enzyme linked assay; conditions: read-out: IC50
[4] = species on record: Ovis aries; experiment: Inhibition of sheep brain tubulin polymerization by UV spectrophotometric analysis; parameters: concentration or dose not given beside the values
Method in brief: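 Tubulin purified from sheep brain by two assembly/disassembly cycles, about 2–3 mg/mL in 0.1 M MES, 0.5 mM MgCl2, 1 mM EGTA, 1 mM GTP, pH 6.6. Compound in DMSO added at 0 °C, then moved to a 37 °C thermostated cell. Assembly followed by turbidity at 350 nm for a few min.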

[5] = species on record: Ovis aries; experiment: Induction of sheep brain microtubule disassembly by UV spectrophotometric analysis
Method in brief: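 Sheep brain tubulin, purified by two assembly/disassembly cycles and held in MES buffer with GTP at pH 6.6, was polymerized at 37 °C for 10 min. Compound was then added to the MTs at 0 °C and depolymerization was followed over the next few minutes by turbidity at 350 nm.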

[6] = tested on: KB; experiment: Growth inhibition of human KB cells at 10 uM after 72 hrs by MTS assay; type: functional; conditions: read-out: GI
Method in brief: (§1)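 KB cells were grown in DMEM with 25 mM glucose and 10% FCS at 37 °C, 5% CO2, and seeded at 500 cells/well. 24 h later, compound in DMSO (1% final) was added at 10 µM or 1 µM for 72 h; controls received DMSO alone. Runs were in duplicate. Viable cells were read with MTS at 490 nm.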

[7] = tested on: KB; experiment: Growth inhibition of human KB cells at 1 uM after 72 hrs by MTS assay; type: functional; conditions: read-out: GI; method in brief: as §1

Structure (SMILES) | IC50 ([1]; read-out: IC50) [µM] | inhibition [2] [%] | IC50 [3] [µM] | inhibition ([4]; concentration not given here) [%] | Activity [5] | inhibition of growth at 10 µM [6] [%] | inhibition of growth at 1 µM [7] [%] | IC50 [1] | inhibition [4]
N#C/C(=C\c1ccc2c(c1)OCO2)c1c[nH]c2ccccc12 | 14.3 | < 20 | 5.1 | 35 | inactive | 100 | 11 | – | –
COc1ccc2c(/C(C#N)=C/c3cccnc3)c[nH]c2c1 | 5.6 | < 20 | 5.4 | 54 | inactive | 87 | 78 | – | –
N#C/C(=C\c1cccnc1)c1c[nH]c2ccc(OCc3ccccc3)cc12 | – | < 20 | 1.3 | 12 | inactive | 57 | – | Not Active | –
COc1ccc2[nH]cc(/C(C#N)=C/c3cccnc3)c2c1 | 1.2 | < 20 | 0.23 | – | – | 57 | – | – | inactive
CCOC(=O)C1=C(C)NC(=S)NC1c1cccc(O)c1 (configuration not stated) | – | < 20 | – | – | – | – | – | – | –
COc1cccc2[nH]cc(/C(C#N)=C/c3cccnc3)c12 | 4.2 | < 20 | 3.3 | – | inactive | 27 | – | – | inactive
